Laboratory results as given in ChEMBL document CHEMBL1125694, “Fluorinated sugar analogues of potential anti-HIV-1 nucleosides” (J Med Chem, 1991).
Active and inactive are the calls of the source. The rule behind the calls is not given here.

How the values were obtained:
Format in all cases: functional, cell-based
[1] = system: H9; experiment: Anti-HIV activity in H9 cell line; Not active; settings: Homo sapiens
[2] = system: HL-60; experiment: Inhibition of human promyelocytic leukemic cell (HL-60) by […]-microculture tetrazolium assay
Method in brief: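 HL-60 cells exposed 4 days to five or six concentrations of each nucleoside, in duplicate. Then PMS-XTT mixture (0.075 mM PMS with 1 mg/mL XTT) added for 6 h at 37 °C. Absorbance at 450 and 630 nm. Median inhibitory concentration (IC50) derived.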

[3] = system: HL-60; experiment: Inhibition of human promyelocytic leukemic cell (HL-60) trypan blue exclusion assay
Method in brief: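 HL-60 growth inhibition by trypan blue exclusion, five or six concentrations per nucleoside, in duplicate. Median inhibitory concentration (IC50) derived.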

[4] = system: H9; experiment: Compound was tested for anti-HIV activity in H9 cell line; Not active; settings: Homo sapiens
[5] = system: H9; experiment: Compound was tested for anti-HIV activity in H9 cell line; Active; settings: Homo sapiens
[6] = system: MT4; experiment: Compound was tested for anti-HIV activity in MT-4 cell line; Not active; settings: Homo sapiens

Structure (SMILES): Cc1cn([C@H]2C[C@H](OS(C)(=O)=O)[C@@H](COS(C)(=O)=O)O2)c(=O)[nH]c1=O
- Activity [1]: inactive
- IC50 [2]: > 1000 µM
- IC50 [3]: > 1000 µM

Structure (SMILES): Cc1cn(C2OC(COC(c3ccccc3)(c3ccccc3)c3ccccc3)CC2F)c(=O)nc1-n1cncn1 (centres undefined)
- Activity [1]: inactive
- IC50 [2]: > 1000 µM
- IC50 [3]: > 1000 µM

Structure (SMILES): Cc1cn(C2OC(COC(c3ccccc3)(c3ccccc3)c3ccccc3)C(F)C2O)c(=O)[nH]c1=O (centres undefined)
- Activity [1]: inactive
- IC50 [2]: > 1000 µM
- IC50 [3]: > 1000 µM

Structure (SMILES): Cc1cn([C@@H]2O[C@H](CO)[C@@H](N=[N+]=[N-])[C@H]2F)c(=O)[nH]c1=O
- Activity [1]: inactive
- IC50 [2]: > 1000 µM
- IC50 [3]: > 1000 µM

Structure (SMILES): Cc1cn([C@@H]2O[C@H](COC(c3ccccc3)(c3ccccc3)c3ccccc3)[C@@H]3O[C@@H]32)c(=O)[nH]c1=O
- Activity [1]: inactive
- IC50 [2]: > 1000 µM
- IC50 [3]: > 1000 µM

Structure (SMILES): Cc1cn([C@@H]2O[C@H](CO)[C@@H](OC(c3ccccc3)(c3ccccc3)c3ccccc3)[C@H]2OC(c2ccccc2)(c2ccccc2)c2ccccc2)c(=O)[nH]c1=O
- IC50 [2]: > 1000 µM
- IC50 [3]: > 1000 µM
- Activity [4]: inactive

Structure (SMILES): Cc1cn2c(nc1=O)O[C@@H]1C[C@H]2O[C@@H]1CO
- Activity [1]: inactive
- IC50 [2]: > 1000 µM
- IC50 [3]: > 1000 µM

Structure (SMILES): CC(=O)OCC1OC(n2cc(C)c(=O)[nH]c2=O)CC1F (centres undefined)
- Activity [1]: inactive
- IC50 [2]: > 1000 µM
- IC50 [3]: > 1000 µM

Structure (SMILES): Cc1cn(C2OC(COC(c3ccccc3)(c3ccccc3)c3ccccc3)C(N=[N+]=[N-])C2F)c(=O)[nH]c1=O (centres undefined)
- Activity [1]: inactive
- IC50 [2]: > 1000 µM
- IC50 [3]: > 1000 µM

Structure (SMILES): Cc1cn2c(nc1=O)O[C@@H]1C[C@H]2O[C@@H]1COS(C)(=O)=O
- Activity [1]: inactive
- IC50 [2]: > 1000 µM
- IC50 [3]: > 1000 µM

Structure (SMILES): Cc1cn([C@@H]2O[C@H](CO)C[C@H]2F)c(=O)[nH]c1=O
- Activity [1]: inactive
- IC50 [2]: > 1000 µM
- IC50 [3]: > 1000 µM

Structure (SMILES): Cc1cn([C@@H]2O[C@H](COC(c3ccccc3)(c3ccccc3)c3ccccc3)[C@@H](OS(C)(=O)=O)[C@@H]2F)c(=O)[nH]c1=O
- Activity [1]: inactive
- IC50 [2]: > 1000 µM
- IC50 [3]: > 1000 µM

Structure (SMILES): Cc1cn(C2OC(COC(=O)c3ccccc3)C(F)C2F)c(=O)[nH]c1=O (centres undefined)
- Activity [1]: inactive
- IC50 [2]: > 1000 µM
- IC50 [3]: > 1000 µM

Structure (SMILES): Cc1cn([C@H]2C[C@H](F)[C@@H](CO)O2)c(=O)[nH]c1=O
- Activity [5]: Active

Structure (SMILES): Cc1cn(C2OC(COC(c3ccccc3)(c3ccccc3)c3ccccc3)C(N=[N+]=[N-])C2O)c(=O)[nH]c1=O (centres undefined)
- Activity [1]: inactive
- IC50 [2]: > 1000 µM
- IC50 [3]: > 1000 µM

Structure (SMILES): Cc1cn([C@@H]2O[C@H](CO)[C@@H](O)[C@@H]2O)c(=O)[nH]c1=O
- Activity [1]: inactive
- IC50 [2]: > 1000 µM
- IC50 [3]: > 1000 µM

Structure (SMILES): Cc1cn(C2OC(CO)C(F)C2F)c(=O)nc1N (centres undefined)
- Activity [1]: inactive
- IC50 [2]: 234 µM
- IC50 [3]: 123 µM

Structure (SMILES): Cc1cn2c(nc1=O)O[C@@H]1[C@H](F)[C@H]2O[C@@H]1COC(c1ccccc1)(c1ccccc1)c1ccccc1
- Activity [1]: inactive
- IC50 [2]: > 1000 µM
- IC50 [3]: > 1000 µM

Structure (SMILES): Cc1cn([C@@H]2O[C@H](CO)[C@@H](N=[N+]=[N-])[C@@H]2F)c(=O)[nH]c1=O
- Activity [1]: inactive
- Activity [6]: inactive

Structure (SMILES): Cc1cn(C2OC(COC(c3ccccc3)(c3ccccc3)c3ccccc3)C(F)C2F)c(=O)[nH]c1=O (centres undefined)
- Activity [1]: inactive
- IC50 [2]: > 1000 µM
- IC50 [3]: > 1000 µM

Structure (SMILES): Cc1cn(C2OC(COC(=O)c3ccccc3)C(F)C2F)c(=O)[nH]c1=S (centres undefined)
- Activity [1]: inactive
- IC50 [2]: > 1000 µM
- IC50 [3]: > 1000 µM

Structure (SMILES): Cc1cn2c(nc1=O)O[C@H]1[C@H](O)[C@@H](COC(c3ccccc3)(c3ccccc3)c3ccccc3)O[C@H]12
- Activity [1]: inactive
- IC50 [2]: > 1000 µM
- IC50 [3]: > 1000 µM

Structure (SMILES): Cc1cn2c(nc1=O)O[C@@H]1[C@H](F)[C@H]2O[C@@H]1COC(=O)c1ccccc1
- Activity [1]: inactive
- IC50 [2]: > 1000 µM
- IC50 [3]: > 1000 µM

Structure (SMILES): Cc1cn([C@@H]2O[C@H](CO)[C@@H](F)[C@H]2F)c(=O)[nH]c1=O
- Activity [1]: inactive
- IC50 [2]: > 1000 µM
- IC50 [3]: > 1000 µM

Structure (SMILES): Cc1cn([C@@H]2O[C@H](CO)[C@@H](F)[C@H]2N=[N+]=[N-])c(=O)[nH]c1=O
- Activity [1]: inactive
- IC50 [2]: > 1000 µM
- IC50 [3]: > 1000 µM

Structure (SMILES): Cc1cn(C2CC(F)C(COS(C)(=O)=O)O2)c(=O)[nH]c1=O (centres undefined)
- Activity [1]: inactive
- IC50 [2]: > 1000 µM
- IC50 [3]: > 1000 µM

Structure (SMILES): Cc1cn([C@@H]2O[C@H](COC(=O)c3ccccc3)[C@@H](OS(C)(=O)=O)[C@@H]2F)c(=O)[nH]c1=O
- Activity [1]: inactive
- IC50 [2]: > 1000 µM
- IC50 [3]: > 1000 µM

Structure (SMILES): Cc1cn([C@@H]2O[C@H](COC(c3ccccc3)(c3ccccc3)c3ccccc3)[C@H](O)[C@H]2F)c(=O)[nH]c1=O
- Activity [1]: inactive
- IC50 [2]: > 1000 µM
- IC50 [3]: > 1000 µM

Structure (SMILES): Cc1cn2c(nc1=O)OC1CC(COC(c3ccccc3)(c3ccccc3)c3ccccc3)OC12 (centres undefined)
- Activity [1]: inactive
- IC50 [2]: > 1000 µM
- IC50 [3]: > 1000 µM

Structure (SMILES): Nc1ccn([C@@H]2O[C@H](CO)C[C@@H]2F)c(=O)n1
- Activity [5]: Active

Structure (SMILES): Cc1cn([C@@H]2O[C@H](COC(=O)c3ccccc3)[C@@H](O)[C@@H]2F)c(=O)[nH]c1=O
- Activity [1]: inactive
- IC50 [2]: > 1000 µM
- IC50 [3]: > 1000 µM

Structure (SMILES): Cc1cn([C@@H]2O[C@H](CO)C=C2F)c(=O)[nH]c1=O
- Activity [1]: inactive
- IC50 [2]: > 1000 µM
- IC50 [3]: > 1000 µM

Structure (SMILES): Cc1cn([C@@H]2O[C@H](CO)C[C@H]2F)c(=O)nc1N
- Activity [1]: inactive
- IC50 [2]: > 1000 µM
- IC50 [3]: > 1000 µM

Structure (SMILES): Cc1cn([C@@H]2O[C@H](COC(c3ccccc3)(c3ccccc3)c3ccccc3)C[C@H]2F)c(=O)[nH]c1=O
- Activity [1]: inactive
- IC50 [2]: > 1000 µM
- IC50 [3]: > 1000 µM

Structure (SMILES): Cc1cn([C@@H]2O[C@H](CO)[C@@H](F)[C@@H]2F)c(=O)[nH]c1=O
- Activity [1]: inactive
- IC50 [2]: > 1000 µM
- IC50 [3]: > 1000 µM

Structure (SMILES): Cc1cn([C@@H]2O[C@H](CO)[C@@H](O)[C@@H]2F)c(=O)[nH]c1=O [5-METHYL-2'-FLUOROARAURACIL]
- Activity [1]: inactive
- IC50 [2]: > 1000 µM
- IC50 [3]: > 1000 µM

Structure (SMILES): Cc1cn(C2OC(COC(c3ccccc3)(c3ccccc3)c3ccccc3)C(F)C2N=[N+]=[N-])c(=O)[nH]c1=O (centres undefined)
- Activity [1]: inactive
- IC50 [2]: > 1000 µM
- IC50 [3]: > 1000 µM

Structure (SMILES): Cc1cn([C@@H]2O[C@H](COC(c3ccccc3)(c3ccccc3)c3ccccc3)[C@H](O)[C@H]2N=[N+]=[N-])c(=O)[nH]c1=O
- Activity [1]: inactive
- IC50 [2]: > 1000 µM
- IC50 [3]: > 1000 µM

Structure (SMILES): Cc1cn(C2OC(CO)C[C@@H]2F)c(=O)[nH]c1=O (some centres undefined)
- Activity [1]: inactive
- IC50 [2]: > 1000 µM
- IC50 [3]: > 1000 µM

Structure (SMILES): Cc1cn([C@@H]2O[C@H](COC(c3ccccc3)(c3ccccc3)c3ccccc3)[C@@H](OS(C)(=O)=O)[C@H]2OS(C)(=O)=O)c(=O)[nH]c1=O
- Activity [1]: inactive
- IC50 [2]: > 1000 µM
- IC50 [3]: > 1000 µM

Structure (SMILES): Cc1cn(C2OC(COC(c3ccccc3)(c3ccccc3)c3ccccc3)CC2F)c(=O)nc1N (centres undefined)
- Activity [1]: inactive
- IC50 [2]: > 1000 µM
- IC50 [3]: > 1000 µM

Structure (SMILES): Cc1cn(C2OC(COC(c3ccccc3)(c3ccccc3)c3ccccc3)CC2O)c(=O)[nH]c1=O (centres undefined)
- Activity [1]: inactive
- IC50 [2]: > 1000 µM
- IC50 [3]: > 1000 µM

Structure (SMILES): Cc1cn2c(nc1=O)O[C@H]1[C@H](OC(=S)n3ccnc3)[C@@H](COC(c3ccccc3)(c3ccccc3)c3ccccc3)O[C@H]12
- Activity [1]: inactive
- IC50 [2]: > 1000 µM
- IC50 [3]: > 1000 µM
